What was measured:
[1] = Cytotoxicity activity against mouse LLC cells after 48 hrs by MTT assay; conditions: Lewis lung carcinoma
MCF7 = test: Cytotoxic activity against human MCF7 cells after 48 hrs by MTT assay; format: functional, cell-based; conditions: MCF7, 48 h
Summary of the method: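 Modified MTT assay. Viable cells seeded at 1 × 10^4 per well in growth medium and incubated at 37 °C, 5% CO2. Samples dissolved in DMSO and diluted in growth medium to final concentrations of 5.0–150 µM. Optical density read on a microplate reader; IC50 values derived.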

| Structure (SMILES) | IC50 [1] [µM] | IC50 (MCF7) [µM] |
| --- | --- | --- |
| CC1(C)CC[C@]2(C)CC[C@]3(C(=O)O)C(=CC[C@@H]4[C@@]5(C)CC[C@@H](O)[C@@](C)(C=O)[C@@H]5CC[C@]43C)[C@@H]2C1 | 39.2 | 47 |
| C[C@@]1(C(=O)O)CC[C@]2(C)CC[C@]3(C)C(=CC[C@@H]4[C@@]5(C)CC[C@@H](O)[C@@](C)(C(=O)O)[C@@H]5CC[C@]43C)[C@@H]2C1 | 47.8 | 62.4 |
| CC(=O)O[C@@H]1CC[C@@]2(C)[C@@H](CC[C@]3(C)[C@@H]2CC=C2[C@@H]4CC(C)(C)CC[C@]4(C)CC[C@]23C(=O)O)[C@]1(C)C(=O)O | > 150 | 58.4 |
| CC1(C)CC[C@]2(C)CC[C@]3(C(=O)O)C(=CC[C@@H]4[C@@]5(C)CC[C@@H](OC(=O)/C=C/c6ccc(O)c(O)c6)C(C)(C)[C@@H]5CC[C@]43C)[C@@H]2C1 | > 150 | > 150 |
| CC(=O)O[C@@H]1CC[C@@]2(C)[C@@H](CC[C@]3(C)[C@@H]2CC=C2[C@@H]4C[C@](C)(C(=O)O)CC[C@]4(C)CC[C@]23C)[C@]1(C)C(=O)O | > 150 | > 150 |
| C[C@@]1(C(=O)O)CC[C@]2(C)CC[C@]3(C)C(=CC[C@@H]4[C@@]5(C)CC[C@H](O)[C@@](C)(C(=O)O)[C@@H]5CC[C@]43C)[C@@H]2C1 | > 150 | > 150 |
| CC1(C)CC[C@]2(C)CC[C@]3(C(=O)O)C(=CC[C@@H]4[C@@]5(C)CC[C@H]6OC(C)(C)OC[C@@]6(C)[C@@H]5CC[C@]43C)[C@@H]2C1 | > 150 | > 150 |
| C[C@@]1(C(=O)O)CC[C@]2(C)CC[C@]3(C)C(=CC[C@@H]4[C@@]5(C)CC[C@H](O)[C@@](C)(CO)[C@@H]5CC[C@]43C)[C@@H]2C1 | > 150 | 107 |
| CC1(C)CC[C@]2(C)CC[C@]3(C(=O)O)C(=CC[C@@H]4[C@@]5(C)CCC(=O)C(C)(C)[C@@H]5CC[C@]43C)[C@@H]2C1 | > 150 | 53.6 |
| CC1(C)CC[C@]2(C)CC[C@]3(C(=O)O)C(=CC[C@@H]4[C@@]5(C)CCC(=O)[C@@](C)(CO)[C@@H]5CC[C@]43C)[C@@H]2C1 | 6.56 | 39.2 |
| CC1(C)[C@@H](O)CC[C@]2(C)[C@H]3CC=C4[C@@H]5C[C@](C)(C(=O)O)CC[C@]5(C)CC[C@@]4(C)[C@]3(C)CC[C@@H]12 | 16.6 | > 150 |
| CC1(C)CC[C@]2(C)CC[C@]3(C(=O)O)C(=CC[C@@H]4[C@@]5(C)CC[C@H](O)C(C)(C)[C@@H]5CC[C@]43C)[C@@H]2C1 | 7.63 | > 150 |
| CC1(C)CC[C@]2(C)CC[C@]3(C(=O)O)C(=CC[C@@H]4[C@@]5(C)CC[C@@H](O)[C@@](C)(CO)[C@@H]5CC[C@]43C)[C@@H]2C1 [ACERIPHYLLIC ACID A] | 8.36 | > 150 |
| CC1(C)CC[C@]2(C(=O)O)CC[C@]3(C)C(=CC[C@@H]4[C@@]5(C)CC[C@H](O)C(C)(C)[C@@H]5CC[C@]43C)[C@@H]2C1 [OLEANOLIC_ACID] | > 150 | > 150 |

— ChEMBL document CHEMBL1153794, “Oleanane-type triterpenoids from Aceriphyllum rossii and their cytotoxic activity” (J Nat Prod, 2009)
